Here are results for 13 compounds from ChEMBL document CHEMBL1151742, “Design, synthesis, and characterization of high-affinity, systemically-active galanin analogues with potent anticonvulsant activities” (J Med Chem, 2008).

A short description of data set [1]: Metabolic stability in rat serum assessed as half life at pH 7.5. It is filed as ADME, cell-free. The gist of the method: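 Peptide (final 20 µM) was incubated in 25% rat serum with 0.1 M Tris-HCl pH 7.5 at 37 °C, serum pre-warmed 10 min. Aliquots taken up to 8 h were quenched with 15% TCA in 40% isopropanol, held 15 min at -20 °C and centrifuged. Intact peptide was measured by reversed-phase HPLC peak area, and half-life was calculated from the disappearance.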

For data set [2], the target named is T1, Galanin receptor type 1 (Homo sapiens, UniProt P47211).
T1 sequence (P47211 whole entry): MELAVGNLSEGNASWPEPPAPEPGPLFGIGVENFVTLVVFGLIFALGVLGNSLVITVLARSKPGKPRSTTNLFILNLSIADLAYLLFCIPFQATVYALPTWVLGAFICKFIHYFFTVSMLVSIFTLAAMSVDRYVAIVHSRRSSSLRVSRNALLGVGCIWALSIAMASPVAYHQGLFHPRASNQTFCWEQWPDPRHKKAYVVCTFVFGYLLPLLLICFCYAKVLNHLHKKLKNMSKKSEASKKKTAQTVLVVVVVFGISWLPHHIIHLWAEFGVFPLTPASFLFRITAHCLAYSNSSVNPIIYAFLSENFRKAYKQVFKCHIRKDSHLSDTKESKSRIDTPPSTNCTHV
Put plainly: Displacement of europium-labeled galanin from human GalR1 expressed in HEK293 EBNA cells. It is filed as cell-based.

Data set [3] has as its target T2, Galanin receptor type 2 (Homo sapiens, UniProt O43603).
T2 sequence (O43603 whole entry): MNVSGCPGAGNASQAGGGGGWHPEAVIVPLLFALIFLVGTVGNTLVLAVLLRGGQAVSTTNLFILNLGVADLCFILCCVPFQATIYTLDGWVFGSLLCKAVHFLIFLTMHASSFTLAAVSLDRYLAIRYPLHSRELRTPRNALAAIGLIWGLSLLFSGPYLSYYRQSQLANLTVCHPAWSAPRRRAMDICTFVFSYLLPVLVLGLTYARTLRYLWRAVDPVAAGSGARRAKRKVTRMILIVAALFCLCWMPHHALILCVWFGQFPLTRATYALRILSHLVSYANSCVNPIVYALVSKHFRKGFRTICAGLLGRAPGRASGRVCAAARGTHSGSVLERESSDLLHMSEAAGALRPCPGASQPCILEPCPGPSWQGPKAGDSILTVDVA
Put plainly: Displacement of europium-labeled galanin from human GalR2 expressed in CHO-K1 cells. It is filed as cell-based.

Data set [4] relates to Mus musculus. Put plainly: Anticonvulsant activity in CF1 mouse assessed as inhibition of 6 Hz corneal stimulation-induced limbic seizures at 4 mg/kg, ip administered 120 mins before 6 Hz corneal stimulation. It is filed as functional, organism-based. Also noted: dose 4 mg/kg. Particulars: Limbic system. The gist of the method: (§1)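 Each analogue given ip at 4 mg/kg to five groups of CF-1 mice (n = 4 per group), one group per time point. Seizure challenge was 6 Hz corneal stimulation (32 mA for 3 s, corneal electrodes) at 15, 30, 60, 120 or 240 min after dosing. A mouse without a limbic seizure (jaw chomping, vibrissae twitching, forelimb clonus, Straub tail) was counted as protected.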

Data set [5] deals with Mus musculus. Put plainly: Anticonvulsant activity in CF1 mouse assessed as inhibition of 6 Hz corneal stimulation-induced limbic seizures at 4 mg/kg, ip administered 240 mins before 6 Hz corneal stimulation. Also noted: dose 4 mg/kg. The settings on record: Limbic system. It is filed as functional, organism-based. Put shortly:
as §1

In data set [6] the test system is Mus musculus. In words: Anticonvulsant activity in CF1 mouse assessed as inhibition of 6 Hz corneal stimulation-induced limbic seizures at 4 mg/kg, ip administered 60 mins before 6 Hz corneal stimulation. Particulars: Limbic system. More on the design: dose 4 mg/kg. It is filed as functional, organism-based. Put shortly:
as §1

In data set [7] the target is T2, Galanin receptor type 2. In words: Binding affinity to human GalR2.

Usually half-life stands for the time in which the quantity being followed falls by half. By pKi is commonly meant the negative decadic logarithm of the Ki, by convention in mol/L. High values mean a small Ki, low ones a large Ki. A word on the pKd: it is the Kd on a negative log10 scale, so that one unit is a factor of ten. A high value points to a small Kd.

pKd, pKi: −log10 of the molar value. Where a name gives a salt, the structure may show the parent alone. Active and inactive are the calls of the source. No cut-off for these calls is given here. Square brackets hold non-standard residues; d marks the D form. Peptide text beside a SMILES is read from it. * marks the point of attachment. Fmoc = O=C(OCC1c2ccccc2-c2ccccc21)*; Palmitoyl = CCCCCCCCCCCCCCCC(=O)*; Cha = N[C@@H](CC1CCCCC1)C(=O)O; AMC = Cc1cc(=O)oc2cc(N*)ccc12; Sar = CNCC(=O)O

Take `CCCCCCCCCCCCCCCC(=O)NCCCC[C@H](NC(=O)[C@H](CCCCN)NC(=O)[C@H](CCCCN)NC(=O)[C@H](CCCCN)NC(=O)[C@H](CCCCN)NC(=O)[C@H](CC(C)C)NC(=O)[C@H](CC(C)C)NC(=O)[C@H](Cc1ccc(O)cc1)NC(=O)CNC(=O)[C@H](C)NC(=O)[C@H](CO)NC(=O)[C@H](CC(N)=O)NC(=O)[C@H](CC(C)C)NC(=O)[C@@H](NC(=O)[C@H](Cc1c[nH]c2ccccc12)NC(=O)CNC)[C@@H](C)O)C(=O)N[C@@H](CCCCN)C(N)=O` (H-[Sar]WTLNSAGYLLKKKKK(Palmitoyl)K-NH2): in data set [1], the half-life was 8.7 h. Also, the pKi is 7.38 in data set [2] and 6.67 in data set [3]. For the same compound, the outcome in data set [4] was Active.
As to `CCCCCCCCCCCCCCCC(=O)NCCCC[C@H](NC(=O)[C@H](CCCCN)NC(=O)[C@H](CCCCN)NC(=O)CNC(=O)[C@H](CC(C)C)NC(=O)[C@H](CC(C)C)NC(=O)[C@H](Cc1ccc(O)cc1)NC(=O)CNC(=O)[C@H](C)NC(=O)[C@H](CO)NC(=O)[C@H](CC(N)=O)NC(=O)[C@H](CC(C)C)NC(=O)[C@@H](NC(=O)[C@H](Cc1c[nH]c2ccccc12)NC(=O)CNC)[C@@H](C)O)C(=O)N[C@@H](CCCCN)C(N)=O`, the half-life in data set [1] is 5.6 h. Further, the values for the pKi in data set [2] and in data set [3] were 7.59 and 7.12, respectively. Further, the result in data set [4] and in data set [5] was inactive.
`CCCCCCCCCCCCCCCC(=O)NCCCC[C@@H](NC(=O)[C@H](CCCCN)NC(=O)[C@@H](CCCCN)NC(=O)[C@H]1CCCN1C(=O)CNC(=O)[C@H](CC(C)C)NC(=O)[C@H](CC(C)C)NC(=O)[C@H](Cc1ccc(O)cc1)NC(=O)CNC(=O)[C@H](C)NC(=O)[C@H](CO)NC(=O)[C@H](CC(N)=O)NC(=O)[C@H](CC(C)C)NC(=O)[C@@H](NC(=O)[C@H](Cc1c[nH]c2ccccc12)NC(=O)CNC)[C@@H](C)O)C(=O)N[C@@H](CCCCN)C(N)=O`: in data set [6], the outcome was Active.
On to `Cc1cc(=O)oc2cc(NC(=O)[C@@H](CCCCN)NC(=O)[C@H](CC3CCCCC3)NC(=O)OCC3c4ccccc4-c4ccccc43)ccc12` [GALNON] (Fmoc-[Cha]-[dK]-{AMC}), for which the negative-log Kd (pKd) in data set [7] was 4.62.
In the case of `CCCCCCCCCCCCCCCC(=O)NCCCC[C@H](NC(=O)[C@@H](CCCCN)NC(=O)[C@@H](CCCCN)NC(=O)[C@@H]1CCCN1C(=O)CNC(=O)[C@H](CC(C)C)NC(=O)[C@H](CC(C)C)NC(=O)[C@H](Cc1ccc(O)cc1)NC(=O)CNC(=O)[C@H](C)NC(=O)[C@H](CO)NC(=O)[C@H](CC(N)=O)NC(=O)[C@H](CC(C)C)NC(=O)[C@@H](NC(=O)[C@H](Cc1c[nH]c2ccccc12)NC(=O)CNC)[C@@H](C)O)C(=O)N[C@H](CCCCN)C(N)=O`, in data set [1], the half-life was above 10 h. The same compound had a negative-log Ki (pKi) in data set [2] of 9.05.
In the case of `CCCCCCCCCCCCCCCC(=O)NCCCC[C@H](NC(=O)[C@H](CCCCN)NC(=O)[C@H](CCCCN)NC(=O)[C@@H]1CCCN1C(=O)CNC(=O)[C@H](CC(C)C)NC(=O)[C@H](CC(C)C)NC(=O)[C@H](Cc1ccc(O)cc1)NC(=O)CNC(=O)[C@H](C)NC(=O)[C@H](CO)NC(=O)[C@H](CC(N)=O)NC(=O)[C@H](CC(C)C)NC(=O)[C@@H](NC(=O)[C@H](Cc1c[nH]c2ccccc12)NC(=O)CN)[C@@H](C)O)C(=O)N[C@@H](CCCCN)C(N)=O`, in data set [1], the half-life is above 10 h. The pKi in data set [2] is 8.28; in data set [3] it was 7.65. Also, the outcome in data set [4] and in data set [5] was inactive.
As for `CCCCCCCCCCCCCCCC(=O)NCCCC[C@H](NC(=O)[C@H](CCCN=C(N)N)NC(=O)[C@H](CCCN=C(N)N)NC(=O)[C@@H]1CCCN1C(=O)CNC(=O)[C@H](CC(C)C)NC(=O)[C@H](CC(C)C)NC(=O)[C@H](Cc1ccc(O)cc1)NC(=O)CNC(=O)[C@H](C)NC(=O)[C@H](CO)NC(=O)[C@H](CC(N)=O)NC(=O)[C@H](CC(C)C)NC(=O)[C@@H](NC(=O)[C@H](Cc1c[nH]c2ccccc12)NC(=O)CNC)[C@@H](C)O)C(=O)N[C@@H](CCCN=C(N)N)C(N)=O`, the half-life in data set [1] was 4.8 h. Further, the pKi in data set [2] is 8.48; in data set [3] it was 7.18.
Consider `CCCCCCCCCCCCCCCC(=O)NCCCC[C@H](NC(=O)[C@H](CCCCN)NC(=O)[C@H](CCCCN)NC(=O)[C@@H]1CCCN1C(=O)CNC(=O)[C@H](CC(C)C)NC(=O)[C@H](CC(C)C)NC(=O)[C@H](Cc1ccc(O)cc1)NC(=O)CNC(=O)[C@H](C)NC(=O)[C@H](CO)NC(=O)[C@H](CC(N)=O)NC(=O)[C@H](CC(C)C)NC(=O)[C@@H](NC(=O)[C@@H](N)Cc1c[nH]c2ccccc12)[C@@H](C)O)C(=O)N[C@@H](CCCCN)C(N)=O` (H-WTLNSAGYLLGPKKK(Palmitoyl)K-NH2), for which the half-life in data set [1] was above 10 h. The negative-log Ki (pKi) in data set [2] is 6.41; in data set [3] it was 7.32. The result in data set [5] was inactive.
With `COC(=O)[C@H](CCCCN)NC(=O)[C@]1(C)NC(=O)c2nc(oc2C)[C@](C)(C(=O)NC2c3ccccc3-c3ccccc32)NC(=O)c2nc(oc2C)[C@](C)(C(=O)NCC2CCCCC2)NC(=O)c2nc1oc2C` [GALMIC TFA], the negative logarithm of the Kd (pKd) in data set [7] is below 4.00.
Consider `CCCCCCCCCCCCCCCC(=O)NCCCC[C@H](NC(=O)[C@H](CCCCN)NC(=O)[C@@H]1CCCN1C(=O)CNC(=O)[C@H](CC(C)C)NC(=O)[C@H](CC(C)C)NC(=O)[C@H](Cc1ccc(O)cc1)NC(=O)CNC(=O)[C@H](C)NC(=O)[C@H](CO)NC(=O)[C@H](CC(N)=O)NC(=O)[C@H](CC(C)C)NC(=O)[C@@H](NC(=O)[C@H](Cc1c[nH]c2ccccc12)NC(=O)CNC)[C@@H](C)O)C(=O)N[C@@H](CCCCN)C(=O)N[C@@H](CCCCN)C(N)=O`, for which the half-life in data set [1] is 8.6 h. In addition, the pKi was 8.22 in data set [2] and 7.55 in data set [3]. For the same compound, the outcome in data set [6], in data set [4] and in data set [5] was inactive.
As to `CCCCCCCCCCCCCCCC(=O)NCCCC[C@H](NC(=O)[C@H](CCCCN)NC(=O)[C@H](CCCCN)NC(=O)[C@H](CCCCN)NC(=O)[C@@H]1CCCN1C(=O)CNC(=O)[C@H](CC(C)C)NC(=O)[C@H](CC(C)C)NC(=O)[C@H](Cc1ccc(O)cc1)NC(=O)CNC(=O)[C@H](C)NC(=O)[C@H](CO)NC(=O)[C@H](CC(N)=O)NC(=O)[C@H](CC(C)C)NC(=O)[C@@H](NC(=O)[C@H](Cc1c[nH]c2ccccc12)NC(=O)CNC)[C@@H](C)O)C(N)=O`, the half-life in data set [1] is above 10 h. In addition, the values for the negative logarithm of the Ki (pKi) in data set [2] and in data set [3] were 8.72 and 7.66, respectively. Besides, the outcome in data set [4] and in data set [5] was inactive.
Take `CCCCCCCCCCCCCCCC(=O)NCCCC[C@H](NC(=O)[C@H](CCCNC(=N)N)NC(=O)[C@H](CCCNC(=N)N)NC(=O)[C@@H]1CCCN1C(=O)CNC(=O)[C@H](CC(C)C)NC(=O)[C@H](CC(C)C)NC(=O)[C@H](Cc1ccc(O)cc1)NC(=O)CNC(=O)[C@H](C)NC(=O)[C@H](CO)NC(=O)[C@H](CC(N)=O)NC(=O)[C@H](CC(C)C)NC(=O)[C@@H](NC(=O)[C@H](Cc1c[nH]c2ccccc12)NC(=O)CNC)[C@@H](C)O)C(=O)N[C@@H](CCCNC(=N)N)C(N)=O`: the outcome in data set [6] was Active. Also, the result in data set [5] was inactive.
The compound `CC(C)C[C@H](NC(=O)[C@H](CC(C)C)NC(=O)[C@H](Cc1ccc(O)cc1)NC(=O)CNC(=O)[C@H](C)NC(=O)[C@H](CO)NC(=O)[C@H](CC(N)=O)NC(=O)[C@H](CC(C)C)NC(=O)[C@@H](NC(=O)[C@@H](N)Cc1c[nH]c2ccccc12)[C@@H](C)O)C(=O)O` had a pKd in data set [7] of 8.74.
